Measured values: ChEMBL document CHEMBL3352181, “Novel phenyl and pyridyl substituted derivatives of isoindolines: Synthesis, antitumor activity and DNA binding features” (Eur J Med Chem, 2014)
Activity calls are given as the source filed them. No cut-off for these calls is given here.

Legend:
Hep G2 (human) [1] = assay: Induction of apoptosis in human HepG2 cells assessed as induction of apoptotic bodies at 50 uM after 24 hrs by Annexin V-Fluos staining based fluorescent microscopy
HepG2 [2] = assay: Induction of cell cycle arrest on human HepG2 cells assessed as accumulation at S phase at 20 uM after 24 hrs by propidium iodide staining based flow cytometry (reference value: 17.0 +/- 2.9%); assay type: functional
HepG2 [3] = assay: Induction of cell cycle arrest on human HepG2 cells assessed as accumulation at G2/M phase at 50 uM after 24 hrs by propidium iodide staining based flow cytometry (reference value: 16.5 +/- 1.6%); assay type: functional
BJ = assay: Antiproliferative activity against human BJ cells assessed as inhibition of cell proliferation after 72 hrs by MTT assay; assay type: cell-based; conditions: 72 h
In short: (§1)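 Cells grown as monolayers in DMEM with 10% FBS, 2 mM L-glutamine, penicillin/streptomycin, 37 °C, 5% CO2. Seeded at 5000/well on day 0. Compounds added after 24 h as five serial dilutions (0,01 to 100 µM), DMSO ≤0.1%, then 72 h. MTT read-out converted to percentage growth. IC50 by linear regression; quadruplicates in three experiments.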

HepG2 [4] = assay: Induction of cell cycle arrest on human HepG2 cells assessed as accumulation at G2/M phase at 20 uM after 48 hrs by propidium iodide staining based flow cytometry (reference value: 28.0 +/- 13.8%); assay type: functional
HepG2 [5] = assay: Induction of cell cycle arrest on human HepG2 cells assessed as accumulation at S phase at 50 uM after 48 hrs by propidium iodide staining based flow cytometry (reference value: 9.3 +/- 13.2%); assay type: functional
In short: (§2)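 HepG2 or SW620 cells were seeded at 25000 per well. After 24 h they were treated, then harvested 24 or 48 h later. Attached cells were trypsinized, pooled with floating cells, PBS-washed and fixed in 70% ethanol. Cells were stained with PI 1 µg/mL plus RNase A 0.2 µg/mL, and 10 000 events were acquired by flow cytometry. Phase percentages come from DNA histograms, in duplicate, with ANOVA at p < 0.05.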

HepG2 [6] = assay: Antiproliferative activity against human HepG2 cells assessed as inhibition of cell proliferation after 72 hrs by MTT assay; assay type: functional, cell-based
In short: as §1

MCF7 = assay: Antiproliferative activity against human MCF7 cells assessed as inhibition of cell proliferation after 72 hrs by MTT assay; assay type: functional, cell-based
In short: as §1

SW-620 = assay: (§3) Antiproliferative activity against human SW620 cells assessed as inhibition of cell proliferation after 72 hrs by MTT assay; assay type: functional, cell-based
In short: as §1

[7] = as §3; assay type: functional, cell-based, SW-620; conditions: Homo sapiens, SW-620, 72 h
In short: as §1

Hep G2 (human) [8] = assay: Induction of apoptosis in human HepG2 cells assessed as induction of cytoplasmic shrinkage at 50 uM after 24 hrs by Annexin V-Fluos staining based fluorescent microscopy
HepG2 [9] = assay: Induction of cell cycle arrest on human HepG2 cells assessed as accumulation at subG1 phase at 50 uM after 24 hrs by propidium iodide staining based flow cytometry (reference value: 2.9 +/- 1.1%); assay type: functional
In short: as §2

HepG2 [10] = assay: Induction of cell cycle arrest on human HepG2 cells assessed as accumulation at G2/M phase at 20 uM after 24 hrs by propidium iodide staining based flow cytometry (reference value: 16.5 +/- 1.6%); assay type: functional
HepG2 [11] = assay: Induction of cell cycle arrest on human HepG2 cells assessed as accumulation at G1 phase at 20 uM after 48 hrs by propidium iodide staining based flow cytometry (reference value: 62.7 +/- 0.5%); assay type: functional
HepG2 [12] = assay: Induction of cell cycle arrest on human HepG2 cells assessed as accumulation at S phase at 20 uM after 48 hrs by propidium iodide staining based flow cytometry (reference value: 9.3 +/- 13.2%); assay type: functional
In short: as §2

HepG2 [13] = assay: Induction of cell cycle arrest on human HepG2 cells assessed as accumulation at subG1 phase at 50 uM after 48 hrs by propidium iodide staining based flow cytometry (reference value: 1.7 +/- 0.5%); assay type: functional
In short: as §2

HepG2 [14] = assay: Induction of cell cycle arrest on human HepG2 cells assessed as accumulation at subG1 phase at 20 uM after 24 hrs by propidium iodide staining based flow cytometry (reference value: 2.9 +/- 1.1%); assay type: functional
In short: as §2

HepG2 [15] = assay: Induction of cell cycle arrest on human HepG2 cells assessed as accumulation at G2/M phase at 50 uM after 48 hrs by propidium iodide staining based flow cytometry (reference value: 28.0 +/- 13.8%); assay type: functional
HepG2 [16] = assay: Induction of cell cycle arrest on human HepG2 cells assessed as accumulation at subG1 phase at 20 uM after 48 hrs by propidium iodide staining based flow cytometry (reference value: 1.7 +/- 0.5%); assay type: functional
In short: as §2

HepG2 [17] = assay: Induction of cell cycle arrest on human HepG2 cells assessed as accumulation at G1 phase at 50 uM after 24 hrs by propidium iodide staining based flow cytometry (reference value: 66.5 +/- 1.4%); assay type: functional
HepG2 [18] = assay: Induction of cell cycle arrest on human HepG2 cells assessed as accumulation at S phase at 50 uM after 24 hrs by propidium iodide staining based flow cytometry (reference value: 17.0 +/- 2.9%); assay type: functional
In short: as §2

HeLa = assay: Antiproliferative activity against human HeLa cells assessed as inhibition of cell proliferation after 72 hrs by MTT assay; assay type: functional, cell-based
In short: as §1

HepG2 [19] = assay: Induction of cell cycle arrest on human HepG2 cells assessed as accumulation at G1 phase at 50 uM after 48 hrs by propidium iodide staining based flow cytometry (reference value: 62.7 +/- 0.5%); assay type: functional
HepG2 [20] = assay: Induction of cell cycle arrest on human HepG2 cells assessed as accumulation at G1 phase at 20 uM after 24 hrs by propidium iodide staining based flow cytometry (reference value: 66.5 +/- 1.4%); assay type: functional

IC50 (HepG2 [6]; HepG2, 72 h): 9.41 µM | IC50 (MCF7; Homo sapiens, MCF7, 72 h): 71.2 µM | IC50 (HeLa; Homo sapiens, HeLa, 72 h): 8.81 µM
Compound: N#Cc1ccc(/N=C2\c3ccccc3CN2c2ccc(C#N)cn2)nc1
Activity (Hep G2 (human) [1]): inactive | Activity (HepG2 [2]): 21.5% | Activity (HepG2 [3]): 16.2% | IC50 (BJ; Homo sapiens, BJ): 63.8 µM | inhibition (INH) (BJ; human, bj): Dose-dependent effect | Activity (HepG2 [4]): 19.5% | Activity (HepG2 [5]): 18.5% | inhibition (HepG2 [6]): Dose-dependent effect | inhibition (MCF7): Dose-dependent effect | inhibition (SW-620): Dose-dependent effect | IC50 [7]: > 100 µM | Activity (Hep G2 (human) [8]): inactive | Activity (HepG2 [9]): 6.7% | Activity (HepG2 [10]): 20.4% | Activity (HepG2 [11]): 61% | Activity (HepG2 [12]): 19.5% | Activity (HepG2 [13]): 8.4% | Activity (HepG2 [14]): 6.6% | Activity (HepG2 [15]): 20.3% | Activity (HepG2 [16]): 5.7% | Activity (HepG2 [17]): 57.4% | Activity (HepG2 [18]): 26.4% | inhibition (HeLa): Dose-dependent effect | Activity (HepG2 [19]): 61.2% | Activity (HepG2 [20]): 58.1%
